High-throughput results as filed in PubChem.
ROMK primary = modulates human ROMK potassium channel activity; P48048; Tet-inducible ROMK, thallium flux fluorescence; actives lie on both sides; B-score at 10 µM; 130,000 compounds, 2% hits;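 active means signal ratio slope over the read window, or its plate-corrected B-score, at least 3 SD from the plate mean, either direction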;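 further: B-score of the F/F0 ratio slope over 7 to 12 s after thallium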
WT yeast gro inh = growth inhibition of WT yeast, mitochondrial fusion screen | AID 1362 | 190,000 compounds, 2.1% hits | inhibition, % at 10 µM | mitochondrial fusion phenotypic screen, WT strain; in the data active means inhibition above about 58%; tested in S. cerevisiae
Lmaj promast = reduces viability of Leishmania major promastigotes | resazurin fluorescence viability | inhibition, % at 10 µM | 200,000 compounds, 9% hits; in the data active means inhibition above about 50%;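 further: promastigotes grown with compound for 44 hours at 28 °C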
KCC2 mod = KCC2 (human) Cl- transport modulation; KCC2 cells, thallium flux FluoZin-2 fluorescence; B-score of Tl+ flux slope (higher = more flux/activation; lower = inhibition) at 10 µM; 190,000 compounds, 2.2% hits; AID 1456;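 active means thallium flux slope and its plate-corrected score both differing from the plate sample mean at a set confidence after two filtering rounds, in either direction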;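 further: slope of fluorescence scaled to starting intensity during 10 to 20 s after thallium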
Target sequence (Q9H2X9 whole entry, looked up): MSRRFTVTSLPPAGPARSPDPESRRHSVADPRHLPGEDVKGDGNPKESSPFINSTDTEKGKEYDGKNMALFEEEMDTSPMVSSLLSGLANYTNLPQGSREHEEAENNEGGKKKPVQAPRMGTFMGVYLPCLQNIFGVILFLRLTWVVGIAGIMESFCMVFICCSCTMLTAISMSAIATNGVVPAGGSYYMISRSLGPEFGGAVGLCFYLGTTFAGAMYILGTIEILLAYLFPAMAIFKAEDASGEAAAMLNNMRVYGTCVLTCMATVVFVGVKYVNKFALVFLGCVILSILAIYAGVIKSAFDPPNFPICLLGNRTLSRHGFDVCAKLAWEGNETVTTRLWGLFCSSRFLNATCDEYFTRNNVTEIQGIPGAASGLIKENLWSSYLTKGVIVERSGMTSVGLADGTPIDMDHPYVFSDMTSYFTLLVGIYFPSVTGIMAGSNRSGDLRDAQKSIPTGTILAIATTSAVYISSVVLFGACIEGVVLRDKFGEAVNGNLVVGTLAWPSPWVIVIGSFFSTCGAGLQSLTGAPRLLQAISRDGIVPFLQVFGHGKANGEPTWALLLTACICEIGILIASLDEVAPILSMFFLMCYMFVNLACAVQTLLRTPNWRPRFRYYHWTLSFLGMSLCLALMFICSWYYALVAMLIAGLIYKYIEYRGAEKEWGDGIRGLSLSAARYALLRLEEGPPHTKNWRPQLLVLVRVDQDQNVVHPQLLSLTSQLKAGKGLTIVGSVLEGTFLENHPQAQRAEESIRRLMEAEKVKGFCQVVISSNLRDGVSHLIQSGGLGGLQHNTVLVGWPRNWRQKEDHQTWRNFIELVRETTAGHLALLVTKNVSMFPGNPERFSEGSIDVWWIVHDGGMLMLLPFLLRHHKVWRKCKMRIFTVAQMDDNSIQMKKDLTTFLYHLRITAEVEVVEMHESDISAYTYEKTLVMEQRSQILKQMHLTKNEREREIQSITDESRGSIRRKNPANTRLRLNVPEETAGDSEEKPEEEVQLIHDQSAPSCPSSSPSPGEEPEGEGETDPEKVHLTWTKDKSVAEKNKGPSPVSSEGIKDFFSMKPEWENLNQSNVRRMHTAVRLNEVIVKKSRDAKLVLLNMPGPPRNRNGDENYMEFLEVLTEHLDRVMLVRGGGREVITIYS
Diaphorase inh = inhibits diaphorase or chemically oxidizes, flagging diaphorase assay artifacts; diaphorase resazurin-to-resorufin fluorescence, NADH, 16 min; bacterial (C. kluyveri) enzyme, not human; inhibition, % at 20 µM; 190,000 compounds, 0.69% hits; AID 1217;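 active means primary screen inhibition at 20 µM above a set limit, cut at about 50% in these data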
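Assay system: diaphorase enzyme from Clostridium kluyveri; Input: enzyme working solution with 0.14 U/mL diaphorase; Timing: 16 min at room temperature; Technique: resorufin fluorescence, excitation 544 nm, emission 590 nm; Benchmarks: positive control minus NADH, DMSO neutral control.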
Diaphorase act = activates diaphorase or chemically reduces, flagging diaphorase assay artifacts. 190,000 compounds, 0.005% hits. Diaphorase/resazurin coupled assay, resorufin fluorescence, 16 min; stronger effect = higher value; 1 = vehicle wells, 0 = NADH-free wells. activation factor at 20 µM. AID 1229;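 active means diaphorase activity raised at least twofold by the compound at 20 µM; inactive means activation factor below 2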
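Material: Purified diaphorase enzyme from Clostridium kluyveri | Buffer or medium: 50 mM HEPES pH 7.4 with 4.542 mM MgCl2, 0.005% Tween 20 | Times: 16 min enzyme reaction, ambient temperature | Signal: Red resorufin fluorescence at 544/590 nm excitation/emission | Measure: Increased resorufin signal from activators or reducing compounds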
KCC2 sec1 = confirmation of human KCC2 transport modulators | shares compounds with KCC2 mod | HEK293-KCC2, thallium flux, FluoZin2 fluorescence; stronger effect = higher value | normalised thallium flux (F/F0 slope) at 10 µM | 3,700 compounds, 15% hits | AID 1713;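 active means thallium flux slope above the same plate's solvent-only control mean plus 3 SD; inconclusive means the two replicate wells disagree; inactive means no significant difference from solvent-only control wells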
KCC2 bumet counter = thallium flux persisting under bumetanide in KCC2 cells, counter-screen secondary assay | normalized thallium flux at 10 µM | shares compounds with KCC2 mod | AID 1714 | HEK293-KCC2 + bumetanide/ouabain, thallium flux FluoZin2; stronger effect = higher value | 3,700 compounds, 49% hits;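 active means thallium entry rate above the same plate's blocked-transporter control wells by more than 3 SD; inconclusive means the two repeat wells disagree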;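 further: raw slope of fluorescence over initial fluorescence between 10 and 20 s after thallium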
KCC2 sec2 = KCC2 (human) modulation, second secondary assay; HEK293-KCC2, thallium flux FluoZin2 fluorescence; actives lie on both sides; F/F0 rise rate, 10–20 s post-thallium; 3,700 compounds, 23% hits; normalized thallium flux at 10 µM; shares compounds with KCC2 mod;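 active means thallium flux slope more than 3 SD above or below the plate's solvent-only control mean, mostly below; inconclusive means the two repeat wells disagreed; inactive means no significant shift from solvent-only controls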
HEK counter1 = acts in parental HEK cells, KCC2 counter-screen. shares compounds with KCC2 mod. HEK293 parental cells, thallium flux FluoZin2, ouabain; baseline-ratio fluorescence slope, 10–20 s after thallium. thallium flux rate (normalised fluorescence) at 10 µM. 3,700 compounds, 46% hits. AID 1716;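 active means thallium flux rate significantly above the same plate's solvent-only control wells, beyond their mean plus 3 SD; inconclusive means the two replicate wells gave conflicting results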
KCC2 retest ouab = KCC2 (human) modulation, ouabain retest; 3,700 compounds, 48% hits; shares compounds with KCC2 mod; raw Tl+ flux slope (below DMSO = inhibition, above = activation) at 10 µM; HEK293-KCC2, thallium flux FluoZin2 fluorescence; bidirectional: low = inhibitor, high = activator;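 active means thallium flux slope beyond 3 SD from same-plate DMSO control mean in most replicates, usually higher, sometimes lower; inconclusive means repeat tests gave conflicting results; inactive means no significant difference from controls in most replicates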;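 further: slope of initial-normalized fluorescence between seconds 10 and 20 after thallium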
HEK293 Tl flux2 = counter-screen for KCC2 modulators: effect in parental HEK293 cells; AID 1718; thallium flux FluoZin-2 fluorescence slope; thallium flux slope at 10 µM; shares compounds with KCC2 mod; 3,700 compounds, 33% hits;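 active means thallium flux slope above the same plate's solvent-control mean plus 3 SD in both duplicate wells; inconclusive means duplicate wells that disagreed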;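 further: run without ouabain in cells lacking the KCC2 cotransporter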
Numbers stand for hits; - = inactive; ? = inconclusive; . = no result given. Shown are actives, neighbours in structure and some others; about 12% of the full set was active somewhere.

SMILES | ROMK primary | WT yeast gro inh | Lmaj promast | KCC2 mod | Diaphorase inh | Diaphorase act | KCC2 sec1 | KCC2 bumet counter | KCC2 sec2 | HEK counter1 | KCC2 retest ouab | HEK293 Tl flux2
O=C(NCc1ccco1)c1nc2c(nnn2Cc2ccccc2Cl)c(=O)[nH]1 | - | - | - | -3.3 | - | - | - | - | - | ? | 0.014 | -
Cc1cc(C)c(O)c(-c2cc(C(=O)Nc3cccnc3)[nH]n2)c1 | . | . | . | - | . | . | . | . | . | . | . | .
Cn1c(C(C#N)C2=C(Cl)C(=O)N(c3ccccc3)C2=O)nc2ccccc21 (centres undefined) | . | - | - | - | - | - | . | . | . | . | . | .
COc1ccc(CC2(CO)CCN(Cc3cnc(-c4ccccc4C)nc3)CC2)cc1 | - | - | - | - | . | . | . | . | . | . | . | .
O=C(CSc1nccc(=O)[nH]1)Nc1cccc(S(=O)(=O)N2CCOCC2)c1 | - | - | - | - | - | - | . | . | . | . | . | .
CC1CCCN(C(=O)CCCn2c(=S)[nH]c3ccccc3c2=O)C1 (centres undefined) | - | - | - | 3.2 | - | - | - | 0.0099 | - | 0.0099 | ? | 0.012
COc1ccc(Nc2cc(C)c3ccc(O)cc3n2)cc1 | - | . | . | - | . | . | - | - | - | ? | - | -
CCC(OC(=O)C1=Cc2ccccc2OC1)C(=O)NCc1ccco1 (centres undefined) | - | - | - | -2.8 | - | - | - | - | - | - | ? | -
Cc1nnc(NC(=O)c2ccc3ccccc3c2)o1 | - | - | - | . | - | - | 0.012 | 0.016 | - | 0.011 | 0.026 | -
O=C(c1cc2sccc2n1Cc1ccccc1)N1CCc2ccccc21 | - | - | - | . | - | - | . | . | . | . | . | .
COc1cccc(OC)c1C(=O)Nc1nc2ccc([N+](=O)[O-])cc2s1 | - | - | - | - | - | - | . | . | . | . | . | .
Cc1nc(-c2ccc(C(=O)Nc3cccc(Br)c3)cc2)cs1 | - | - | - | - | - | - | . | . | . | . | . | .
S=c1[nH]nc(COc2ccccc2)n1/N=C/c1ccc(Br)s1 | - | - | - | 51 | - | - | ? | 0.077 | - | 0.022 | 0.027 | 0.026
Cc1oc(-c2cccc(Cl)c2)nc1CN1CCCC(C(=O)NCc2ccco2)C1 (centres undefined) | - | - | - | . | - | - | . | . | . | . | . | .
CC(C)(C)Nc1nc(OCC(F)(F)F)nc(OCC(F)(F)F)n1 | . | - | - | -2.76 | - | - | - | - | - | - | 0.0149 | -
Cc1ccc(-n2cccc2/C=N/n2cnnc2)cc1Cl | - | - | - | . | - | - | - | - | - | - | - | -
O=C(c1cc(-c2ccc(Cl)cc2)n(-c2cc(Cl)ccc2Cl)n1)N1CCOCC1 | . | - | - | . | - | - | . | . | . | . | . | .
COc1cccc(CN(C)C(=O)c2cc(COc3c(F)cccc3F)on2)c1 | - | - | - | . | - | - | - | - | 0.0246 | ? | 0.0141 | -
O=c1[nH]c(CSc2nc3ccccc3s2)nc2cc(Cl)ccc12 | - | . | . | 6.25 | . | . | - | 0.0143 | - | ? | ? | -
S=c1[nH]cc(Cc2ccccc2)s1 | - | - | - | 40 | - | - | 0.026 | 0.12 | - | 0.035 | 0.068 | 0.021
CCOc1ccc2nc(NC(=S)N(C)C)sc2c1 | - | - | 80 | . | - | - | 0.018 | 0.13 | - | 0.047 | 0.057 | 0.02
CCOc1ccc(NC(=S)N(CCc2c(C)[nH]c3ccccc23)Cc2ccco2)cc1 | - | - | - | - | - | - | . | . | . | . | . | .
CCN(CC)S(=O)(=O)c1ccc(NC(=O)CSc2ncnc3ccccc23)cc1 | - | - | - | -5.2 | - | - | - | - | ? | - | 0.013 | -
CCOc1nc(-c2ccncc2)nc2ccccc12 | - | - | - | - | - | - | - | - | ? | - | - | -
C/C(=N\NC(=O)CSCc1cccc(Br)c1)c1ccc([N+](=O)[O-])cc1 | . | - | - | - | - | - | . | . | . | . | . | .
SMILES | ROMK primary | WT yeast gro inh | Lmaj promast | KCC2 mod | Diaphorase inh | Diaphorase act | KCC2 sec1 | KCC2 bumet counter | KCC2 sec2 | HEK counter1 | KCC2 retest ouab | HEK293 Tl flux2
CCOc1cc(-c2nc(-c3ccccc3)c(-c3cc([N+](=O)[O-])ccc3C)[nH]2)ccc1O | - | - | - | - | - | - | . | . | . | . | . | .
CCC(=O)N1CCc2cc(OC)c(OC)cc2C1COc1ccccc1OC (centres undefined) | - | - | - | -5 | - | - | - | - | - | - | - | -
S=C(Nc1ccccc1)c1nc2ccccc2s1 | - | - | - | 9.7 | - | - | - | 0.013 | - | 0.013 | ? | 0.014
C=CCn1cnc2scc(-c3ccc(CC)cc3)c2c1=O | - | - | - | -4.1 | - | - | - | - | - | - | - | -
c1coc(CNc2nc3nonc3nc2NCc2ccco2)c1 | . | - | - | . | - | - | ? | - | 0.028 | - | - | -
CC(C)Cn1nnc2c(=O)oc3ccccc3c21 | . | - | - | . | - | - | - | - | 0.0268 | 0.00524 | 0.012 | 0.0084
CCN(CC)CC#CCC(O)(c1ccccc1)C1CCCCC1 (centres undefined) | - | - | - | - | - | - | . | . | . | . | . | .
CCOC(=O)c1ccc(C(=O)OCC)c(NC(=S)Nc2ccc([N+](=O)[O-])cc2OC)c1 | . | - | - | 10 | - | - | 0.013 | 0.031 | - | 0.024 | 0.033 | 0.014
Cc1ccccc1C(=O)Nc1nnc(-c2ccc(F)cc2)o1 | . | 70 | - | 7.3 | - | - | 0.013 | 0.024 | - | 0.016 | - | ?
CN(C(=O)COc1ccc(Br)cc1Cl)C1CCCCC1 | - | - | - | - | - | - | . | . | . | . | . | .
CCCN1C2CCCC1CC(NC(=S)Nc1cccc(C)c1)C2 (centres undefined) | - | - | - | - | - | - | . | . | . | . | . | .
O=c1c2ccccc2[nH]c(=S)n1CCN1CCc2ccccc2C1 | . | . | . | 58 | . | . | 0.018 | 0.13 | - | 0.036 | 0.069 | 0.015
